# Assay outcomes as filed in PubChem.
# The list is not random: actives were taken first. Their share in the collection is about 2.6%.
# OXTR potentiate: human OXTR potentiators, primary screen, fluorescence, CHO-OTR cells, Fluo-8 calcium; Oxytocin receptor (Homo sapiens), P30559; Fluo-8 calcium fluorescence, potentiator mode; 0% = oxytocin EC15, 100% = EC100; activation, % at 3 µM; 0.061% of 320,000 active;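 active means activation above that plate's cutoff, the mean activation of tested compounds plus 3 SD, cut at about 6.6% in these data, passing the limit was not always enough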;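 further: 100% uses oxytocin at 75 nM as the full agonist control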
# Target sequence (P30559 whole entry, looked up): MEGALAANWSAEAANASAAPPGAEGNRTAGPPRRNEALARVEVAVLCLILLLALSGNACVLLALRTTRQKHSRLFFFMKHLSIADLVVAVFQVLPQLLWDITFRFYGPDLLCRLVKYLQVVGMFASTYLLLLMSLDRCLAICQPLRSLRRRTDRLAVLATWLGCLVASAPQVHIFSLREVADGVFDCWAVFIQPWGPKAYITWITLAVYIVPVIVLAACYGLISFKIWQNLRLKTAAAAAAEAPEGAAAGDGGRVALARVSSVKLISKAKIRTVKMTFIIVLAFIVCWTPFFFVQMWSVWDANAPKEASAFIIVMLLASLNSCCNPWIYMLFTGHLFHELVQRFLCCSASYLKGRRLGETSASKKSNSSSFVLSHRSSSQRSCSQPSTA
#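 System: human OTR in CHO cells; Also added: sub-maximal oxytocin, roughly EC15; Timing: compound 6 min at room temperature before oxytocin, 100 s read; Technique: Fluo-8 intracellular calcium fluorescence, ex 470-495, em 515-575 nm; Controls: oxytocin EC15 low and EC100 high; Replication: singlicate.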
# V1R ag counter: agonists of human V1a receptor, primary screen, counter-screen for OXTR agonist project, fluorescence, CHO-V1R cells; AID 2797, 2010; Vasopressin V1a receptor (Homo sapiens), P37288; Fluo-8 calcium fluorescence, agonist mode; 0% DMSO, 100% 3 nM vasopressin; activation, % at 3 µM; 0.25% of 320,000 active;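 active means activation above the mean activation of all tested compounds plus 3 SD, per screening run, cut at about 20% in these data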;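 further: signal is peak over basal fluorescence ratio across a 100 second FLIPR read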
# CHO parental Ca: ATP-evoked calcium signal inhibitors, parental CHO, primary screen, counter-screen for OX1R antagonist project, cell-based, fluorescence, Fluo-8 calcium dye. parental CHO-K1, ATP-induced calcium, Fluo-8 fluorescence. AID 463079, 2010. 0.63% of 330,000 active. inhibition, % at 5.6 µM;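 active means inhibition above that plate's mean sample inhibition plus 3 SD, cut at about 26% in these data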;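 further: 0% = ATP-challenged DMSO wells and 100% = DMSO wells without ATP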
#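 Material: Parental CHO cells | Reagent: ATP | Compound dosing: Single nominal dose of 5.6 µM per compound | Detection: Intracellular calcium via Fluo-8 no-wash fluorescent dye | Read-out: % inhibition of ATP-induced calcium mobilization | Benchmarks: Low control ATP plus DMSO, high control DMSO only | Replicates: Singlicate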
# OX1R antag-1: antagonists of human orexin 1 receptor (OX1R); inhibition, % at 6.6 µM; OX1R-expressing cells, FRET antagonist read-out; AID 485270, 2010; Orexin/Hypocretin receptor type 1 (Homo sapiens), O43613; 1.8% of 330,000 active; in the data active means inhibition mostly above about 38%, no sharp cut-off; inactive means mostly below about 40%;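 further: 0% = agonist challenge alone and 100% = reference antagonist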
# OXTR agonist: human OXTR agonists, primary screen, fluorescence, CHO-OTR cells, Fluo-8 calcium | Fluo-8 calcium fluorescence; normalized: DMSO 0%, oxytocin 100% | 0.32% of 320,000 active | activation, % at 3 µM;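 active means activation above the mean of all tested compounds plus 3 SD, cutoff set per screening run, cut at about 20% in these data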;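 further: peak over basal fluorescence ratio from a 100 s FLIPR kinetic read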
# OX1R antag-2: OX1R (HCRTR1) antagonists, primary screen, fluorescence, CHO/OX1R cells, Fluo-8 calcium, orexin A. Fluo-8 calcium fluorescence. inhibition, % at 5 µM. 0.43% of 330,000 active;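 active means inhibition above its plate's threshold, mean inhibition of all tested compounds on the plate plus 3 SD, cut at about 37% in these data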;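 further: 0% = orexin A challenge wells and 100% = SB-334867-A antagonist wells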
# OX1R Fluo8 conf: OX1R (HCRTR1) antagonists, confirmation, fluorescence, CHO/OX1R cells, Fluo-8 calcium, orexin A; 38% of 1,100 active; shares compounds with OX1R antag-2; orexin A calcium Fluo-8 fluorescence; inhibition, % at 5 µM; in the data active means inhibition above about 29%;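 further: 0% = agonist challenge alone and 100% = reference antagonist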
# CHO Ca counter: ATP-evoked calcium inhibition in parental CHO, counter-screen for OX1R antagonist project, cell-based, fluorescence, CHO-K1, triplicate | 9.3% of 1,100 active | inhibition, % at 5.6 µM | ATP-induced calcium, Fluo-8 fluorescence | shares compounds with OX1R antag-2;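 active means inhibition above a per-plate limit, the mean inhibition of that plate's test compounds plus 3 SD, cut at about 25% in these data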;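 further: 0% = ATP challenge with DMSO and 100% = DMSO without ATP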
# OX1R HTRF confirm: OX1R (HCRTR1) antagonists, confirmation, cell-based, HTRF. shares compounds with OX1R antag-1. OX1R-expressing cells, HTRF antagonist assay. inhibition, % at 6.6 µM. 49% of 1,800 active. AID 492964, 2010; in the data active means inhibition above about 55%;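 further: CHO cells expressing OX1R stimulated with orexin A at about EC80; 0% = agonist challenge alone and 100% = reference antagonist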
# CHO-K1 HTRF cnt: signal inhibition in parental CHO-K1 cells, counter-screen for OX1R antagonist project, cell-based, HTRF; shares compounds with OX1R antag-1; HTRF counterscreen; inhibition, % at 6.6 µM; 48% of 1,800 active; AID 493232, 2011; in the data active means inhibition above about 17%;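 further: 0% = agonist challenge with vehicle and 100% = vehicle alone without agonist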
# Active calls of the source: *; x = no result shown.
SMILES,OXTR potentiate,V1R ag counter,CHO parental Ca,OX1R antag-1,OXTR agonist,OX1R antag-2,OX1R Fluo8 conf,CHO Ca counter,OX1R HTRF confirm,CHO-K1 HTRF cnt
O=C(COC(=O)c1cc(-c2ccc(Cl)s2)nc2ccccc12)NCc1ccco1,-11.5,0.2,-15.0,56.1*,0.2,30.7,23.1,-1.1,74.2*,5.1
CC(O)CNc1ccc(-c2nn(C)c(=O)c3ccccc23)cc1[N+](=O)[O-] (stereo not given),-0.2,-0.8,-12.3,33.1,-0.8,-25.0,x,x,x,x
CN=C1S/C(=C\c2ccc(SC)cc2)C(=O)N1C,-14.6,0.1,-6.3,3.7,-1.0,-5.8,x,x,x,x
CCc1ccc(NC(=O)CCC(=O)c2ccccc2)cc1,-16.0,0.0,-12.9,0.8,-0.7,-13.3,x,x,x,x
O=c1cc(-c2ccsc2)oc2ccc(-c3ccc4cc[nH]c4c3)cc12,-7.5,0.3,4.0,63.1*,-0.1,72.4*,37.0*,-9.5,75.3*,-7.3
COc1ccc(OCC(=O)Nc2cccc3cccnc23)cc1,-3.5,1.5,-24.4,87.0*,1.4,27.9,4.4,-4.5,33.0,4.1
COc1ccc(CN2CCN(C(=O)CCC(=O)c3ccc(C)s3)CC2)cc1OC,4.3,-0.3,-8.5,3.1,-0.9,-19.4,x,x,x,x
CN(C)CCNC(=O)Cn1ccc2cc(S(=O)(=O)N3CCCCCC3)ccc21,-2.4,1.9,-13.1,14.6,1.1,-9.5,x,x,x,x
O=C1c2ccccc2-c2n[nH]c(=O)c3ccc(N4CCCCC4)c1c23,-6.2,-1.6,-25.7,85.0,-1.0,25.9,13.8,14.2,x,x
Nc1ccc(-c2nc3ccc(-c4nc5ccccc5o4)cc3[nH]2)cc1,-12.4,-0.2,7.6,56.9,0.2,37.8,12.3,-7.2,x,x
Cc1ccc(OC(F)F)c(NC(=O)Nc2cccc(C(F)(F)F)c2)c1,-11.2,1.8,0.7,45.7*,0.5,36.0,-14.2,14.6,22.6,0.6
O=C(c1cc(COc2ccc(F)cc2F)on1)N1CCN(C2CCCC2)C(=O)C1,-11.0,6.1,14.6,-0.5,2.5,-18.9,x,x,x,x
CC(=O)NC(Cc1c[nH]c2ccccc12)C(=O)N/N=C/c1ccccc1 (stereo not given),-5.8,-0.5,2.0,72.9*,-0.3,64.3*,35.5*,-1.1,72.2*,-0.5
CCNc1oc(-c2cccc3ccccc23)nc1C#N,-9.2,-1.2,20.3,89.2*,-2.4,55.0*,39.2*,1.9,78.1*,5.0
CN(C)/C=C/C1=C([N+](=O)[O-])C(c2cccc([N+](=O)[O-])c2)NC(=O)N1 (stereo not given),-16.4,-0.4,-7.8,87.8*,-0.1,36.3,-0.1,0.9,37.4,28.6*
Cn1c(=O)c(C(=O)NNC(=O)c2ccc(Br)cc2)c(O)c2ccccc21,-16.7,0.5,19.5,6.7,0.6,27.4,7.8,16.0,x,x
COc1ccc(/C=N/NC(=O)c2nnn(-c3nonc3N)c2CN(C)c2ccccc2)cc1,-11.1,9.7,-4.6,49.6*,7.6,44.4*,31.2*,2.6,83.0*,2.3
COCCCNC(=O)CCC(=O)NNc1nc2ccccc2c2nc(-c3ccccc3)nn12,-7.1,1.3,-25.5,95.3*,-0.8,33.4,28.9*,-13.1,81.5*,-1.2
CC(C)c1ccccc1NC(=O)COC(=O)c1ccc(Cl)c(S(=O)(=O)N2CCCCCC2)c1,-8.8,1.7,5.4,11.0,3.0,-4.6,x,x,x,x
CC(=O)Nc1ccc(S(=O)(=O)N(Cc2ccccc2)c2ccccc2F)cc1,-26.6,-0.6,-14.6,63.1*,-2.4,37.8,33.8*,-2.9,56.1*,-5.0
Cc1nnc(NC(=O)c2cc3ccccc3o2)s1,-4.0,-0.3,-4.1,7.5,-0.3,-3.8,x,x,x,x
Nc1cc(S(=O)(=O)C(F)(F)F)ccc1C(=O)O,-9.4,-0.6,0.5,7.3,1.0,0.8,x,x,x,x
O=C(CCNC(=O)c1ccc(Cl)cc1)Nc1cccc(S(=O)(=O)N2CCCCC2)c1,-2.5,2.0,-23.5,-0.4,-0.5,-17.4,x,x,x,x
O=C(O)CCn1c(SCCOc2ccccc2)nc2ccccc21,-9.4,0.0,-7.7,87.0*,1.0,58.4*,31.9*,0.1,74.5*,8.7
O=C(NCc1cccnc1)[C@@H]1CC=C[C@@H]2CCN(Cc3ccccc3)C(=O)[C@@H]21,-8.9,0.3,-13.0,44.2,-1.0,8.6,x,x,x,x
SMILES,OXTR potentiate,V1R ag counter,CHO parental Ca,OX1R antag-1,OXTR agonist,OX1R antag-2,OX1R Fluo8 conf,CHO Ca counter,OX1R HTRF confirm,CHO-K1 HTRF cnt
CSc1ccccc1OCc1cc(C(=O)N2CCC(Oc3cccnc3)CC2)no1,-17.1,7.9,2.5,26.2,6.5,2.6,x,x,x,x
NC(=O)c1c(NC(=O)c2ccncc2)sc2c1CCCC2,-6.3,-0.3,-10.6,19.6,-0.8,-29.8,x,x,x,x
Oc1c(C=Nc2ccccc2)sc(=S)n1Cc1ccccc1,-10.2,-0.6,-4.0,40.4,-1.0,-14.8,x,x,x,x
COC(=O)c1sc(NC(=O)c2cc3c(s2)CCCC3)nc1C,-4.0,-0.1,-20.3,89.3*,-1.5,58.0*,26.6,-17.4,98.4*,-0.9
O=C(Cn1c2ccccc2c2nc3n(c(=O)c21)CCCS3)Nc1ccccc1,-3.2,0.1,-22.0,52.6,-1.2,-31.5,x,x,x,x
O=C(COC(=O)c1cc(-c2cccs2)nc2ccccc12)NC1CCS(=O)(=O)C1 (stereo not given),-9.0,1.5,-6.5,84.4*,2.2,42.1*,33.1*,8.3,84.0*,6.2
Cc1cccc(NC(=O)CNC(=O)COc2cc(F)ccc2[N+](=O)[O-])c1C,4.5,1.1,-5.8,15.6,-0.7,-18.9,x,x,x,x
